pIC50: −log10 of the molar value. Calls of active or inactive are those of the source. No cut-off for these calls is given here.
Tests used:
[1] = molecular target: CDK6/cyclin D3 (Homo sapiens, UniProt Q00534); experiment: Inhibition of recombinant full-length human CDK6/cyclinD3 using histone H1 as substrate measured after 40 mins in presence of [gamma33P]ATP by scintillation counting method; assay type: protein-complex assay
[2] = tested on: NCI-H1299; experiment: Inhibition of colony formation in human H1299 cells after 12 days by crystal violet staining based assay; assay type: functional, cell-based
In short: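 Cells exposed to compound, then washed, trypsinized and reseeded at 300 cells per well in 6-well plates. Colonies grew 10-14 days (legend: 12 days), were fixed in methanol 30 min, stained overnight with 0.5% crystal violet and imaged.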

[3] = tested on: A549; experiment: Induction of apoptosis in human A549 cells assessed as viable cells at 0.5 uM after 48 hrs by AnnexinV-FITC/PI staining-based flow cytometric analysis (reference value: 88.8%); assay type: functional; conditions: A549, 48 h, read-out: Activity
[4] = tested on: NCI-H1299; experiment: Induction of apoptosis in human H1299 cells assessed as viable cells at 1 uM after 48 hrs by AnnexinV-FITC/PI staining-based flow cytometric analysis (reference value: 97.1%); assay type: functional; conditions: NCI-H1299, 48 h, read-out: Activity
[5] = tested on: NCI-H1299; experiment: Antitumour activity against human H1299 cells xenografted in Balb/c mouse assessed as inhibition of Rb phosphorylation at Ser 780 residue at 20 to 80 mg/kg, po administered for 3 weeks by […] based light microscopic analysis; assay type: functional, organism-based
In short: (§1)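 Tumours came from the H1299 oral-dosing xenograft run for 3 weeks. Formalin-fixed, paraffin-embedded 5-µm sections were deparaffinized and rehydrated. Primary antibodies (CDK9, cyclin T1, p-Rb Ser780, RNAPII CTD Ser5, Oct4) used at 1:100 overnight at 4 °C. Biotinylated secondary for 1 h at room temperature, then ABC-peroxidase/DAB, hematoxylin counterstain and light microscopy.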

[6] = tested on: NCI-H1299; experiment: Antitumour activity against human H1299 cells xenografted in Balb/c mouse assessed as inhibition of phosphorylation of RNA polymerase 2 CTD domain at Ser 5 residue at 20 to 80 mg/kg, po administered for 3 weeks by […] based light microscopic analysis; assay type: functional, organism-based; in short: as §1
[7] = molecular target: Tyrosine-protein kinase ABL1 (Homo sapiens) (UniProt P00519); experiment: Inhibition of human ABL1 at 1 uM using EAIYAAPFAKKK as substrate measured after 40 mins by [gamma33P]ATP by scintillation counting method relative to control
In short: (§2)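 Percent inhibition of kinase activity at a single compound concentration, measured by the outsourced Eurofins KinaseProfiler panel. Values are the mean of two independent experiments.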

[8] = molecular target: Mitogen-activated protein kinase kinase kinase 10 (Homo sapiens) (UniProt Q02779); experiment: Inhibition of recombinant human MLK2 (1 to 449 residues) at 1 uM using myelin basic protein as substrate measured after 40 mins in presence of [gamma33P]ATP by scintillation counting method relative to control
[9] = molecular target: MAPK/MAK/MRK overlapping kinase (Homo sapiens) (UniProt Q9UQ07); experiment: Inhibition of recombinant human MOK (1 to 343 residues) at 1 uM using RSRSRSRSRSRSRSR as substrate measured after 40 mins in presence of [gamma33P]ATP by scintillation counting method relative to control
[10] = molecular target: CDK4/Cyclin D3 (Homo sapiens) (UniProt P11802+P30281); experiment: Inhibition of recombinant full-length human CDK4/cyclinD3 at 1 uM using Rb fragment as substrate measured after 40 mins in presence of [gamma33P]ATP by scintillation counting method relative to control; assay type: protein-complex assay; in short: as §2
[11] = molecular target: Serine/threonine-protein kinase Nek2 (Homo sapiens) (UniProt P51955); experiment: Inhibition of recombinant full-length human NEK2 at 1 uM using myelin basic protein as substrate measured after 40 mins in presence of [gamma33P]ATP by scintillation counting method relative to control
[12] = molecular target: Protein kinase C alpha type (Homo sapiens) (UniProt P17252); experiment: Inhibition of recombinant full-length human PKCalpha at 1 uM using histone H1 as substrate measured after 40 mins in presence of [gamma33P]ATP by scintillation counting method relative to control
[13] = tested on: Serine/threonine-protein kinase D1 (Homo sapiens), Q15139 [UNDEFINED MUTATION]; experiment: Inhibition of recombinant full-length human PKCmu R135A mutant at 1 uM using KKLNRTLSVA as substrate measured after 40 mins in presence of [gamma33P]ATP by scintillation counting method relative to control
[14] = molecular target: Serine/threonine-protein kinase PLK3 (Homo sapiens) (UniProt Q9H4B4); experiment: Inhibition of recombinant human Plk3 (19 to 301 residues) at 1 uM using casein as substrate measured after 40 mins in presence of [gamma33P]ATP by scintillation counting method relative to control
In short: (§3)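 Single-point inhibition at 1 µM was measured in the Eurofins KinaseProfiler panel. Values are the mean of two independent experiments.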

[15] = tested on: eIF-2-alpha kinase GCN2 (Homo sapiens), Q9P2K8 [E556G]; experiment: Inhibition of recombinant full-length human GCN2 E556G mutant at 1 uM using RSRSRSRSRSRSRSR as substrate measured after 40 mins in presence of [gamma33P]ATP by scintillation counting method relative to control
[16] = molecular target: Rhodopsin kinase GRK7 (Homo sapiens) (UniProt Q8WTQ7); experiment: Inhibition of recombinant full-length human GRK7 at 1 uM using casein as substrate measured after 40 mins in presence of [gamma33P]ATP by scintillation counting method relative to control
[17] = molecular target: Tyrosine-protein kinase JAK1 (Homo sapiens) (UniProt P23458); experiment: Inhibition of recombinant human JAK1 (866 to end residues) at 1 uM using GEEPLYWSFPAKKK as substrate measured after 40 mins in presence of [gamma33P]ATP by scintillation counting method relative to control
[18] = molecular target: Mitogen-activated protein kinase kinase kinase 7 (Homo sapiens) (UniProt O43318); experiment: Inhibition of human TAK1 (1 to 303 residues) at 1 uM using casein as substrate measured after 40 mins in presence of [gamma33P]ATP by scintillation counting method relative to control; in short: as §2
[19] = molecular target: MAP kinase-activated protein kinase 3 (Homo sapiens) (UniProt Q16644); experiment: Inhibition of recombinant human MAPKAPK3 (2 to end residues) at 1 uM using KKLNRTLSVA as substrate measured after 40 mins in presence of [gamma33P]ATP by scintillation counting method relative to control
[20] = molecular target: Serine/threonine-protein kinase VRK2 (Homo sapiens) (UniProt Q86Y07); experiment: Inhibition of recombinant human VRK2 (1 to 336 residues) at 1 uM using casein as substrate measured after 40 mins in presence of [gamma33P]ATP by scintillation counting method relative to control
[21] = molecular target: Tyrosine-protein kinase Yes (Homo sapiens) (UniProt P07947); experiment: Inhibition of recombinant full-length human YES at 1 uM using poly(Glu, Tyr) 4:1 as substrate measured after 40 mins in presence of [gamma33P]ATP by scintillation counting method relative to control
[22] = organism: Homo sapiens; experiment: Inhibition of recombinant full-length human PI3K p110alpha/p65alpha (1 to 571 residues) at 1 uM using phosphatidylinositol-4, 5-bisphosphate as substrate measured after 40 mins by HTRF assay relative to control; in short: as §3

Chain of Mitogen-activated protein kinase kinase kinase 7 (Homo sapiens) (O43318 whole entry, the tested form may be a part): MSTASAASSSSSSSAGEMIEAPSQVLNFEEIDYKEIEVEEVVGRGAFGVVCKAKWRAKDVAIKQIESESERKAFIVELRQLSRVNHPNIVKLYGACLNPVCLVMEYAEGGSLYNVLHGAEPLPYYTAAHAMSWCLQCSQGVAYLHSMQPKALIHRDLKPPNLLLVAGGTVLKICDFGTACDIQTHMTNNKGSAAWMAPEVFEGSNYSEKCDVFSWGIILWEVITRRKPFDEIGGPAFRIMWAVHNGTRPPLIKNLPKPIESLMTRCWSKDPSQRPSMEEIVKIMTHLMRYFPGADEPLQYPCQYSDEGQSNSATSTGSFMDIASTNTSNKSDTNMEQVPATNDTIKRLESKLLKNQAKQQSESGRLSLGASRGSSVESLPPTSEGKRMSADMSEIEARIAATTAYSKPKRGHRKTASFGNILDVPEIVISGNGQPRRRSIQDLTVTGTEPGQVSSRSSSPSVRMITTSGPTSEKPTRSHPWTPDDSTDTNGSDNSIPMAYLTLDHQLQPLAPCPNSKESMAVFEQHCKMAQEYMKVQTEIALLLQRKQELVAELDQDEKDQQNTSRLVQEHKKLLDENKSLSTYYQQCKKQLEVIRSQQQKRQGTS
Chain of Tyrosine-protein kinase Yes (Homo sapiens) (P07947 2-543 limits assumed): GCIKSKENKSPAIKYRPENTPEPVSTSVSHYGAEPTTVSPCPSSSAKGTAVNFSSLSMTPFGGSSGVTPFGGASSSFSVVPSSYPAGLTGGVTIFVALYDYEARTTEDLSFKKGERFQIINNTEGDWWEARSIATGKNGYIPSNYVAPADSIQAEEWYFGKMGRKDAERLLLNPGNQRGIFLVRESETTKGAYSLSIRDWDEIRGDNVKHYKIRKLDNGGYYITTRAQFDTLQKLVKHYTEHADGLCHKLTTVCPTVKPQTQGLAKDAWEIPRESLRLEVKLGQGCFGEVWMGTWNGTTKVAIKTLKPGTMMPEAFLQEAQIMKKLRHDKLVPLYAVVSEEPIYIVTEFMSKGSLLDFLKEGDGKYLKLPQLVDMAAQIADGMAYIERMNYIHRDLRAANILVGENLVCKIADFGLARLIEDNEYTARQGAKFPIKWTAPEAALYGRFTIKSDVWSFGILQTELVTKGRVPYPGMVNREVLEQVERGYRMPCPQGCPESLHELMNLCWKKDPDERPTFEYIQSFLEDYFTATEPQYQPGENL
Chain of eIF-2-alpha kinase GCN2 (Homo sapiens), Q9P2K8 [E556G] (Q9P2K8 whole entry E556G): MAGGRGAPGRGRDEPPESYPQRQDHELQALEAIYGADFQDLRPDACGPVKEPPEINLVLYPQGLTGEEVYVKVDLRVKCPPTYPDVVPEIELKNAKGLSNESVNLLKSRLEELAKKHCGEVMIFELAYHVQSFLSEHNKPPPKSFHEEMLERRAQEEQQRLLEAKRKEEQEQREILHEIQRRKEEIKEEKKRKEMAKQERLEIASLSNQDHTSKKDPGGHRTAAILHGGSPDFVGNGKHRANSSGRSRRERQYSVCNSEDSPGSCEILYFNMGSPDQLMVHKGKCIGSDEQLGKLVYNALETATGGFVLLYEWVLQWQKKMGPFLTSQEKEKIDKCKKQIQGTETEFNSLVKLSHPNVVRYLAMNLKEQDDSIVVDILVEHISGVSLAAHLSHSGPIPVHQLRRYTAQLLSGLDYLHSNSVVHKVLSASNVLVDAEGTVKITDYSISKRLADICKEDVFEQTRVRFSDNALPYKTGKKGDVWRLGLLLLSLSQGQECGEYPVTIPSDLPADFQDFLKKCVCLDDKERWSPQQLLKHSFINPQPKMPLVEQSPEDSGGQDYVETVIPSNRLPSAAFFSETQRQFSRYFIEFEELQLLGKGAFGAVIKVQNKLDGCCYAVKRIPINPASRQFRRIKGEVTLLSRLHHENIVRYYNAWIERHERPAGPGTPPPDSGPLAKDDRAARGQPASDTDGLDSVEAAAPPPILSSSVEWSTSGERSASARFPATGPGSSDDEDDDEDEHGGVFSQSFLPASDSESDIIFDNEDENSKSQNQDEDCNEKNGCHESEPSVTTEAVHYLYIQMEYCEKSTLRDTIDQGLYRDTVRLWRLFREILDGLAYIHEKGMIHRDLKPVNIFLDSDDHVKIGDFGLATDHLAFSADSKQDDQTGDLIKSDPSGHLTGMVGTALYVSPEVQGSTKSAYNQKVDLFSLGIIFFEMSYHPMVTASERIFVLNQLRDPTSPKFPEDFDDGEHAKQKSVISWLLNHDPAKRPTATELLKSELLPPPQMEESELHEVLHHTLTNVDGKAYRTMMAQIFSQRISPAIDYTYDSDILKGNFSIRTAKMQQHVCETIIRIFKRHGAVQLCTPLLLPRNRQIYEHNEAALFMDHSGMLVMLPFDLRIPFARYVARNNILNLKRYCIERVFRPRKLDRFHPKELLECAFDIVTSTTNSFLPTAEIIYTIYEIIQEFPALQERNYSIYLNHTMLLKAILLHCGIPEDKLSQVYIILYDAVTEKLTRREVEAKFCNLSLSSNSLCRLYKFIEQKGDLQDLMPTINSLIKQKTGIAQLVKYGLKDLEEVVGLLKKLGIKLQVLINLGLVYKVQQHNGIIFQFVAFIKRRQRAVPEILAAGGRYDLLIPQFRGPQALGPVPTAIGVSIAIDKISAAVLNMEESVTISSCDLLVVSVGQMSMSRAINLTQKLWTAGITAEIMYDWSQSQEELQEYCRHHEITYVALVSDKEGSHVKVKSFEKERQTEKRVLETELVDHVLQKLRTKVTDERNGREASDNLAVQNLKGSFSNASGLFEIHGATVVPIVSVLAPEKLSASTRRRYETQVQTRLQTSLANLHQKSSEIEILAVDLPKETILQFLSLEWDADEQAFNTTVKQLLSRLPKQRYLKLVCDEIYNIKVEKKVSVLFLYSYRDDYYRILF
Chain of MAP kinase-activated protein kinase 3 (Homo sapiens) (Q16644 whole entry, looked up, the tested form may be a part): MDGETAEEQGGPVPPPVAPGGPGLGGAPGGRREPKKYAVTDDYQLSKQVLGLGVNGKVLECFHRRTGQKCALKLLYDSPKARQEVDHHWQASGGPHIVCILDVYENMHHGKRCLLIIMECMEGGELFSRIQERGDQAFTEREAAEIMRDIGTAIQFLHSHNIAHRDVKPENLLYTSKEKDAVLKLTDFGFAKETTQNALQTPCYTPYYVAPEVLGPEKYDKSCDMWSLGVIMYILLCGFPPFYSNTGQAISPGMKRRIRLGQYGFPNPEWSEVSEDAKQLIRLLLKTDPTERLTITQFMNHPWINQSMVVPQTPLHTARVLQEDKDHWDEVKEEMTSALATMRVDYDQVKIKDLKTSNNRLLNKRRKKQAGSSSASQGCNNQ
Chain of CDK6/cyclin D3 (P30281 whole entry): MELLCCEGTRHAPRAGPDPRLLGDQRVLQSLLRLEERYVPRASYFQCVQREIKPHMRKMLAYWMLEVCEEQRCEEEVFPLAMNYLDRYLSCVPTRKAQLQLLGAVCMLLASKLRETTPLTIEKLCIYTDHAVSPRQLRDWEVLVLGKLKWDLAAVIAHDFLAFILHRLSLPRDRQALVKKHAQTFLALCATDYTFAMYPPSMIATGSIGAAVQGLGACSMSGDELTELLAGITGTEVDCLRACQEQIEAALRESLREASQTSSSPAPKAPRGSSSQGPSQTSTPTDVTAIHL
Chain of CDK6/cyclin D3 (Q00534 whole entry): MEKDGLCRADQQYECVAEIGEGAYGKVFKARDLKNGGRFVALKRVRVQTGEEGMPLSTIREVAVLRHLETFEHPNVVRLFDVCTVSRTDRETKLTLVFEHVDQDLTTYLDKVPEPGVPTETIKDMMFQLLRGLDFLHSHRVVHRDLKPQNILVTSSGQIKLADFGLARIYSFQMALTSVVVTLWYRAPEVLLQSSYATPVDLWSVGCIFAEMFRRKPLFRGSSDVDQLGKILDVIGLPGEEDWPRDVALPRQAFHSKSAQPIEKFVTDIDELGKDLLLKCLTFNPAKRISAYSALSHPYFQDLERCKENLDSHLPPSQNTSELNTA
Chain of Serine/threonine-protein kinase PLK3 (Homo sapiens) (Q9H4B4 whole entry, looked up, the tested form may be a part): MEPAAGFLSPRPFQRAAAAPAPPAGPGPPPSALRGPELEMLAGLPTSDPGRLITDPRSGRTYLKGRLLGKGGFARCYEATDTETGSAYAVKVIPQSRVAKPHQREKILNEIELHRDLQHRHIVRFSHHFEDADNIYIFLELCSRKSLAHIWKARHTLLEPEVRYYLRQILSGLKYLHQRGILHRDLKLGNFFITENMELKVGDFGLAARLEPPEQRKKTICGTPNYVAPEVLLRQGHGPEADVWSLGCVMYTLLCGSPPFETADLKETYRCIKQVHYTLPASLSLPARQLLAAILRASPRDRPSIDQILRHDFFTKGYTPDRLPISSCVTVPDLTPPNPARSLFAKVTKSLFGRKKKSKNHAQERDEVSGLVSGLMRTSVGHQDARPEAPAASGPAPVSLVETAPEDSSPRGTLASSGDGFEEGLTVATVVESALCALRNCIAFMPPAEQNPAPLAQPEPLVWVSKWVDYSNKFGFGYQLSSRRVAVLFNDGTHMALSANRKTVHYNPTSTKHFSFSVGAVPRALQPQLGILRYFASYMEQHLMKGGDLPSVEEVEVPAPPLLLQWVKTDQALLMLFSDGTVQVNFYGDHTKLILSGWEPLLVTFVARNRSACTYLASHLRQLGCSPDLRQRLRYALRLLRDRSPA
Chain of Rhodopsin kinase GRK7 (Homo sapiens) (Q8WTQ7 whole entry): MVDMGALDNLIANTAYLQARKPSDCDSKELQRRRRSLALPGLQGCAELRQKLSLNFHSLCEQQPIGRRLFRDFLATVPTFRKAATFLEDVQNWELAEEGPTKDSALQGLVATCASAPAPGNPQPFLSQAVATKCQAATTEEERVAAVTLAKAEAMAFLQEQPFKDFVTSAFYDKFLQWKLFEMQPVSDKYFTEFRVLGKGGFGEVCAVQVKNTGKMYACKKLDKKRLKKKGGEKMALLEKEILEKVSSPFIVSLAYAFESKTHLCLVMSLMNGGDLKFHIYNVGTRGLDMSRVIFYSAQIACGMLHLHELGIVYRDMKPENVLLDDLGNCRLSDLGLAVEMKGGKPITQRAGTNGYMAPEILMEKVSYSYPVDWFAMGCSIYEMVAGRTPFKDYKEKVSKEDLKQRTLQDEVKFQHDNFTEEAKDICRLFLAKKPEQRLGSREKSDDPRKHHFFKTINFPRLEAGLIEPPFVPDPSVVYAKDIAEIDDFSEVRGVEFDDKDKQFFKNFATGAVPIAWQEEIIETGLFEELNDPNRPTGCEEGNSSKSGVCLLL

CN(C)C(=O)c1cc2cnc(Nc3ccc(NC(=O)CCCCCCCN=C=S)cc3)nc2n1C1CCCC1
pIC50 [1]: 6.84
inhibition [2]: Dose-dependent effect
viability at 0.5 µM [3]: 78.8%
viability at 1 µM [4]: 89.6%
Activity [5]: Active
Activity [6]: Active
inhibition [7]: 88%
inhibition [8]: 65%
inhibition [9]: 21%
inhibition [10]: 87%
inhibition [11]: 13%
inhibition [12]: 68%
inhibition [13]: 3%
inhibition [14]: 1%
inhibition [15]: 0%
inhibition [16]: 9%
inhibition [17]: 77%
inhibition [18]: 79%
inhibition [19]: 0%
inhibition [20]: 0%
inhibition [21]: 61%
inhibition [22]: 1%
